Only some compounds are listed: those with a hit (about 3.8% of all), similar ones and a draw of the others.
B2AR ag: human beta-2 adrenergic receptor agonism by FAP; P07550; Am2.2-beta2AR cells, FAP receptor internalization, flow cytometry; response, % (no concentration beside the values); 340,000 compounds, 0.43% hits;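 active = response above a set limit, near 3 SD of response in nonfluorescent compounds, cut at about 42% in these data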
Target sequence (P07550 whole entry, looked up): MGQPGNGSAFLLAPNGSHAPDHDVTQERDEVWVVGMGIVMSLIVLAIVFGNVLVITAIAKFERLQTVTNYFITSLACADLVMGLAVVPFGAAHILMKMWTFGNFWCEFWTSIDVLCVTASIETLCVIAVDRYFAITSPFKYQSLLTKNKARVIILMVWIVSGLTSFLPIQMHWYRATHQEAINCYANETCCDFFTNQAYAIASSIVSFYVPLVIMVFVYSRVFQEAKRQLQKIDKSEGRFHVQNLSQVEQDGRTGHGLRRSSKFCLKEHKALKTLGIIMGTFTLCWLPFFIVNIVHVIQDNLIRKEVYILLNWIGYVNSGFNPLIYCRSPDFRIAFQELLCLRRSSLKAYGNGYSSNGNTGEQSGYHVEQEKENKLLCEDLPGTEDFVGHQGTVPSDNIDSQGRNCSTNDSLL
rCAG binder: r(CAG) repeat RNA binding | AID 651821 | 370,000 compounds, 1.3% hits | inhibition, % at 3 µM | TO-PRO-1 dye displacement fluorescence;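 active = inhibition above the plate cutoff, the mean of all test compounds on that plate plus 3 SD, cut at about 35% in these data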;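 also: higher means more dye released from RNA so lower well fluorescence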
MPTP inh: blocks calcium-induced mitochondrial swelling; isolated mouse mitochondria, Ca2+ swelling absorbance, 30 min; inhibition, % at 10 µM; 360,000 compounds, 1.4% hits;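 active = inhibition of 50% or more, scaled per plate between neutral and stimulator controls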
T cell modulator: modulates CD8 T cell binding to vesicles | response (vesicle binding), % at 7 µM | 330,000 compounds, 0.068% hits | 2C CD8+ T cell-vesicle binding, flow cytometry; hits give low values | AID 2052;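 active = response, share of CD8 T cells binding vesicles, and their 90th percentile fluorescence all below set limits, cut at about 80% in these data, passing the limit was not always enough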;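 also: values below 100% mean blocked vesicle binding to the CD8+ T cells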
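incubation = binding step 1.5 h, 37 °C, antibody labelling 20 min, ice | test system = 2C mouse CD8+ T cells | read-out basis = percent CD8+ FL2 mean versus row control | controls = Peptide-free naked vesicles (low) and QL9 vesicles with 0.7% DMSO vehicle (high) | detection = flow cytometry of vesicle-bound cells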
V-ATPase pHluor: alters yeast V-ATPase proton transport | S. cerevisiae, pHLuorin cytosolic pH fluorescence | response, % at 10 µM | 350,000 compounds, 0.37% hits; in the data active = response mostly above about 7.3%, no sharp cut-off; inactive = mostly below about 5.4%; also: actives read high
Granule exo inh: blocks lytic granule exocytosis; 360,000 compounds, 0.66% hits; inhibition, % at 10 µM; TALL-104 LAMP-1 surface exposure, flow cytometry; cells stimulated with thapsigargin and PMA;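 active = inhibition above about 55%, limit read from the data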
Rh123 counter: membrane potential counter-screen of mitochondrial pore inhibitors; shares compounds with MPTP inh; isolated mitochondria, Rhodamine 123 fluorescence; inhibition, % at 10 µM; 5,000 compounds, 78% hits; AID 624504; in the data active = inhibition above about 22%
MPTP abs DR: MPTP inhibition, dose response swelling confirmation; shares compounds with MPTP inh; isolated mitochondria swelling, absorbance; IC50, µM; 780 compounds, 58% hits; in the data active = IC50 below about 20 µM
MPTP cs DR: active in counter-screen for permeability transition pore inhibitors | shares compounds with MPTP inh | isolated mitochondria counterscreen, fluorescence read-out | IC50, µM | 780 compounds, 49% hits; in the data active = IC50 below about 80 µM
Hits are given with their value; i = inactive; nt = no result given.

SMILES	B2AR ag	rCAG binder	MPTP inh	T cell modulator	V-ATPase pHluor	Granule exo inh	Rh123 counter	others
O[C@H](COc1cccc(F)c1)CN1CCC(C(O)(c2ccccc2)c2ccccc2)CC1	nt	i	nt	nt	nt	nt	nt
O=C(NC1CCCCN(Cc2ccc(Cl)cc2)C1=O)c1cccs1 (configuration not stated)	nt	i	nt	nt	nt	nt	nt
C/C(=N\N=C(N)N)c1cccc(Cl)c1	i	i	55	i	i	i	i	MPTP abs DR=16;MPTP cs DR=68
O=C(Nc1cccc(Cl)c1)Nc1cccc(Cl)c1	i	i	102.5	i	i	i	88.1
CC(=O)c1cn(CCOc2cc(C)ccc2C)c2ccccc12	i	i	97	i	i	i	83
Cc1ccc(C(=O)NNC(=S)NC(=O)c2ccc(Cl)cc2)cc1	i	i	91	i	i	i	i
Cn1ncc(Cl)c1C(=O)N1CCN(C(=O)c2ccco2)CC1	i	i	73	nt	i	i	i	MPTP abs DR=i;MPTP cs DR=i
COc1ccc(-n2cc(COC(=O)NCCc3c[nH]c4ccccc34)nn2)cc1	nt	i	nt	nt	nt	nt	nt
Fc1ccc(/C=N/NC(=S)Nc2ccc(Cl)cc2Cl)cc1	i	i	i	i	i	i	nt
O=C(CSc1ccc2ccccc2c1)Nc1ccncc1	i	i	84.1	i	i	i	86.3
O=S(=O)(Nc1ncccn1)c1ccc(NC(=S)Nc2ccc(Cl)cc2)cc1	i	i	98	i	i	i	96
Nc1nc2c(ncn2[C@@H]2O[C@H](C(=O)N[C@H](Cc3ccccc3)C(=O)NCc3ccc4c(c3)OCO4)[C@@H](O)[C@H]2O)c(=O)[nH]1	nt	i	nt	nt	nt	nt	nt
COc1c(Br)cc([N+](=O)[O-])c(OC)c1C(=O)NC(=O)Nc1cc(Cl)cc(Cl)c1	i	i	83	i	i	i	85
Cc1ccc(S(=O)(=O)N2CCCCC2)cc1NCC(=O)Nc1ccc(Br)cc1F	nt	i	66	nt	i	i	94
CCN(CC)C(=O)CC[C@H]1CC[C@]2(CCCN(S(=O)(=O)c3ccccc3)C2)O1	nt	i	nt	nt	nt	nt	nt
CC(=O)C1=C(C)N(Cc2ccc(F)cc2)C(=S)NC1c1ccc(Br)cc1 (configuration not stated)	nt	i	nt	nt	nt	nt	nt
CC(C)(C)c1ccc(S(=O)(=O)N2CCC(N3CCCCC3)CC2)cc1	i	i	71	i	i	i	i	MPTP abs DR=i;MPTP cs DR=27
Cc1cc2oc(C(=O)Nc3ccc(S(=O)(=O)N4CCCC(C)C4)cc3)cc(=O)c2cc1Cl (configuration not stated)	i	i	73	i	i	i	i	MPTP abs DR=i;MPTP cs DR=<2.5
CC(C)CC(=O)/C(=C/c1ccc(N(C)C)cc1)n1cncn1	i	i	i	i	i	i	nt
COc1ccccc1C1(CCNC(C)c2cccs2)CCOC(C(C)C)C1 (configuration not stated)	i	i	i	i	i	i	nt
CSc1c(CC(=O)Nc2ccc(F)cc2)n(Cc2ccccc2)c2ccccc12	i	i	81.3	i	i	i	66.9
CCc1nnc(NS(=O)(=O)c2ccc(NC(=S)NC(=O)/C=C/c3ccc(C(C)C)cc3)cc2)s1	i	nt	66	i	i	90	42
CCCCSCCCNC(=O)Nc1ccc(CC)cc1	i	i	86	i	i	i	83
O=Cc1cn(-c2ccccc2)nc1-c1ccccc1	i	i	i	i	i	i	nt
CC(C)c1ccc(OCC(=O)Nc2ccncc2)cc1	i	i	74.4	i	i	i	70.7
SMILES	B2AR ag	rCAG binder	MPTP inh	T cell modulator	V-ATPase pHluor	Granule exo inh	Rh123 counter	others
COc1ccccc1CC(Cc1nc2ccccc2[nH]1)c1nc2ccccc2[nH]1 (configuration not stated)	i	i	i	i	i	i	nt
Fc1ccc(C2=Nn3c(nnc3C3CCCCC3)SC2)cc1	nt	i	nt	nt	nt	nt	nt
CC[C@H](NC(=O)[C@@H](Cc1ccccc1)NC(=O)[C@H]1O[C@@H](n2cnc3c(=O)[nH]c(N)nc32)[C@H](O)[C@@H]1O)c1ccccc1	nt	i	nt	nt	nt	nt	nt
Cc1ccc(OCC(=O)Nc2ccncc2)c(C)c1	i	i	73.3	i	i	i	47.7
O=C(NCc1cccs1)C1CCN(S(=O)(=O)c2ccc([N+](=O)[O-])cc2)CC1	nt	i	nt	nt	nt	nt	nt
COc1ccc(C)cc1Nc1n[n+](-c2ccccc2)c(-c2ccc(N(C)C)cc2)s1	i	i	89	i	i	i	100
O=c1c2ccccc2[nH]c(=S)n1Cc1ccc2c(c1)OCO2	i	i	i	i	i	i	nt
Cc1ccc(NC(=O)OC2CC3CC2[C@H]2CCCCN2[C@H]3Cc2ccccc2)cc1 (some centres not stated)	nt	i	nt	nt	nt	nt	nt
CC(C)[C@H]1COc2c3ccccc3nn21	nt	i	nt	nt	nt	nt	nt
COC(=O)/C=C1\SC(=Nc2ccc(Cl)c(Cl)c2)NC1=O	i	i	95	i	i	i	52
CCc1c(C(=O)Nc2ccc(OC)c(Cl)c2)[nH]c(C)c1C(C)=O	i	i	88	i	i	i	95
CCNC(=S)Nc1ccc(Cl)cc1Cl	i	i	i	i	i	i	nt
COc1ccc(CCNC(=O)C2CCN(Cc3nc(-c4cccc(Cl)c4)oc3C)CC2)cc1OC	i	nt	52	i	i	i	i	MPTP abs DR=18;MPTP cs DR=37
O=C(NCc1ccncc1)Nc1ccc(Cc2ccc(NC(=O)NCc3ccncc3)cc2)cc1	nt	i	i	nt	i	i	nt
CC1=NN(c2ccccc2)C(=O)/C1=C/c1ccc(Cl)cc1	i	i	98	i	i	i	84
COCc1cn(-c2ccc3c(c2)[C@@]2(CC(=O)N(C)C2c2ccccc2)C(=O)N3CC(C)C)nn1 (some centres not stated)	nt	i	nt	nt	nt	nt	nt
COC(=O)c1ccc2c(=O)[nH]c(CSc3nc(C)cs3)nc2c1	i	i	i	i	i	i	nt
Cc1cc([N+](=O)[O-])ccc1NC(=O)Nc1ccc(F)cc1F	i	i	98	i	i	i	78
CC(C)CCNC(=O)C1CCN(c2cncnc2)CC1	nt	i	nt	nt	nt	nt	nt
Cc1ccccc1C(=O)NNC(=S)NC(=O)c1ccc(Cl)cc1Cl	i	i	76	i	i	i	i
CN(C(=O)c1cn(C)c2ccccc12)c1ccc(Oc2cccnc2)cc1	nt	i	nt	nt	nt	nt	nt
CN(CCOC(=O)c1cc2ccccc2o1)C1CN(Cc2cn(Cc3cccc(F)c3)nn2)S(=O)(=O)C1 (configuration not stated)	nt	i	nt	nt	nt	nt	nt
Cn1cnnc1SCc1ccc(C(=O)N=Nc2c(O)n(Cc3ccc(Cl)cc3)c3ccccc23)cc1	i	i	i	i	i	i	nt
COc1ccc(C(=O)OCCCN(C)C2CN(Cc3cn(Cc4ccccc4C(F)(F)F)nn3)S(=O)(=O)C2)cc1OC (configuration not stated)	nt	i	nt	nt	nt	nt	nt
CCOC(=O)c1c(NC(=O)c2nn(CC)cc2Br)sc2c1CCCCC2	i	i	i	i	i	i	nt
Cc1ccccc1CN(CC(=O)Nc1cccc([N+](=O)[O-])c1)S(=O)(=O)c1ccc(Cl)cc1	i	i	89	i	i	i	80
CCOc1ccccc1C(=O)Nc1ccc(C(=O)NCC2COc3ccccc3O2)cc1 (configuration not stated)	nt	i	nt	nt	nt	nt	nt

Screens: PubChem, several laboratories
